We go through 40 compounds from PubChem BioAssay.

Active and inactive are the calls of the source.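 The calls were made as follows, unless noted: active = potentiation averaged over duplicate wells exceeding buffer-only control mean by more than 3 SD; inactive = the rest.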

Chain of Potassium voltage-gated channel subfamily KQT member 1 (Homo sapiens) (P51787 whole entry, looked up): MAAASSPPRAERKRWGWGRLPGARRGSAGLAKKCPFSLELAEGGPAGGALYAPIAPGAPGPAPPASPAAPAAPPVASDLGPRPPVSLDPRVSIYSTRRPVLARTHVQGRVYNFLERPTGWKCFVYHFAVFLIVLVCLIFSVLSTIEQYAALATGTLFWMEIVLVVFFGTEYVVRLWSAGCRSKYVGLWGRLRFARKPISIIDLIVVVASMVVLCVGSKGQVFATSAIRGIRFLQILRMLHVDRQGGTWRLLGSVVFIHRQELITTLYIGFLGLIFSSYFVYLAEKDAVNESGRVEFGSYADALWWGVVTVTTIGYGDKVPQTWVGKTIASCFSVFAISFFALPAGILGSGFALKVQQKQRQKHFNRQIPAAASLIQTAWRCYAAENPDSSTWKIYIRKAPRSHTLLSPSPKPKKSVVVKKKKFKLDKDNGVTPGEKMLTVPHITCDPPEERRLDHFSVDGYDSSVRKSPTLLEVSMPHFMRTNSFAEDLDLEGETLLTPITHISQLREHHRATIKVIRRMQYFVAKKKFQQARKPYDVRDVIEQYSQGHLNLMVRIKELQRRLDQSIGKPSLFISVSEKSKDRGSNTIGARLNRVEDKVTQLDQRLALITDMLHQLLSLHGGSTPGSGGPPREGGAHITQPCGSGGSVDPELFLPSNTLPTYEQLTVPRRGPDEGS

Test system in one assay: not listed separately
The assay can be described thus: nonspecific flux increase, KCNQ1-free cells – parental CHO cells, counter-screen for KCNQ1 potentiator project (AID 493006;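 active = duplicate-averaged activation above buffer control mean plus 5 SD of those controls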;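 as to activation: fluorescence ratio of max minus min over baseline after K+ and Tl+ depolarization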). Conditions: parental CHO-K1 cells, FluxOR thallium flux, at 10 µM; hits give high values. The method in brief:
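Material: parental CHO-K1 cells, FluxOR dye-loaded; Also added: Potassium/thallium depolarization pulse; Schedule: overnight 37 °C plating, 90 min dye, 20 min dark compound; Signal: kinetic FluxOR fluorescence, 10 s baseline, 110 s after stimulus.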
(In general: A counterscreen serves to expose hits that act by an unwanted route or on another target.)
Take `Nc1ccccc1OCCOCCOc1ccccc1N`: the result was inactive.

Regarding `CCc1cccc(C)c1NC(=O)c1ccc2nc(N3CCOCC3)sc2c1`, the outcome was inactive.

As to `Oc1c(Br)cc(Br)cc1/C=N/c1nc2c(s1)CCCC2`, the activation was 186% (active).

Regarding `CCCc1cc(=O)[nH]c(SCC(=O)NC(=O)c2ccccc2)n1`, the result was inactive.

In the case of `COc1ccc(S(=O)(=O)N2CCCC(C(=O)O)C2)cc1` (stereo not given), the outcome was inactive.

As to `COc1ccc(CNC(=O)CNC(C)c2ccc(F)cc2)cc1` (stereo not given), the outcome was inactive.

Regarding `Cc1nc2sc(C(c3ccccc3)N3CCN(C(=O)c4ccco4)CC3)c(O)n2n1` (stereo not given), the outcome was inactive.

Consider `Cc1csc(=O)n1CCC(=O)OCC(=O)NCc1ccc(F)cc1`, for which the result was inactive.

With `O=C(NC(=S)NC1CCCc2ccccc21)c1ccco1` (stereo not given), the activation was 188% (active).

Regarding `Oc1c(Br)cc(Br)cc1C=NCc1ccccc1`, the activation was 147% (active).

For `O=C(Cn1ncc2c(=O)oc3ccccc3c21)N1CCN(C(=O)c2ccco2)CC1`, the outcome was inactive.

Take `CC(C)C1Cc2c(sc3[nH]c(=S)n(Cc4ccccc4)c(=O)c23)CO1` (stereo not given): the activation was 404% (active).

For `COc1cccc(/C=N/NC(=O)C(C)n2nc(C)c([N+](=O)[O-])c2C)c1O` (stereo not given), the result was inactive.

Consider `O=C(COc1ccccc1Cl)N(Cc1cccs1)C1CCS(=O)(=O)C1` (stereo not given), for which the result was inactive.

Take `CCOC(=O)CN1C(=O)N(CC)C(C)=C(C(=O)OC)[C@@H]1c1ccccc1`: the outcome was inactive.

For the compound `COc1ccc(/C=N/NC(=O)c2[nH]nc3c2CCc2ccccc2-3)cc1OC`, the activation is 240% (active).

`Cc1nn2c(c1-c1ccccc1)NC1=C(C(=O)CCC1)C2c1ccccc1` (stereo not given): the result was inactive.

For the compound `CCOC(=O)c1cccc(NC(=O)CCc2ccccc2)c1`, the outcome was inactive.

On to `Cc1cccc(Nc2ccccc2C(=O)OCC(=O)N(C)C2CCS(=O)(=O)C2)c1C` (stereo not given), for which the outcome was inactive.

In the case of `CN1C(=O)NC(c2ccc(O)cc2)C(C(=O)c2cccs2)C1(O)C(F)(F)F` (stereo not given), the outcome was inactive.

For the compound `CN1C(=O)CC(N2CCN(CC(=O)N3CCCC3)CC2)C1=O` (stereo not given), the outcome was inactive.

On to `CN(C)c1ccc(NC(=O)COC(=O)c2cc(Cl)ccc2[N+](=O)[O-])cc1`, for which the outcome was inactive.

Another assay has as its target Potassium voltage-gated channel subfamily KQT member 1 (Homo sapiens) (UniProt P51787). Kind of assay: enhancement of KCNQ1 channel thallium flux – FluxOR thallium flux, CHO cells, duplicates, confirmation (AID 493007).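 As to outcome: cells depolarized by a potassium plus thallium sulfate stimulus after compound.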 Conditions: KCNQ1 cell line, FluxOR thallium flux fluorescence, at 10 µM; hits give high values, % of reference activator effect, buffer zero. In a few lines:
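System: KCNQ1-expressing CHO cell line; technique: kinetic thallium influx fluorescence with FluxOR dye, 10 s baseline, 110 s post-stimulus; timing: dye 90 min then compound 20 min, both at room temperature; controls: buffer-only wells as 0% and R-L3 activator as 100%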
For `Cc1ccc(OCC(=O)NNC(=S)NC(=O)c2cccs2)c(C)c1`, the potentiation is 76.5% (active).

Take `Cc1sc(N/N=C/c2ccco2)nc1-c1ccccc1`: the outcome was inactive.

For `CS(=O)(=O)N1CCN(c2ccccc2NC(=O)CSc2nnc(-c3ccco3)o2)CC1`, the outcome was inactive.

Take `CCOC(=O)Cn1c(=S)[nH]c2c(oc3ccc(Cl)cc32)c1=O`: the potentiation was 36% (active).

On to `COCCn1c(=S)[nH]c2sc3c(c2c1=O)CCC(C)C3` (stereo not given), for which the potentiation was 191% (active).

On to `O=c1c2cc(Cl)ccc2nc(-c2ccccc2)n1O`, for which the potentiation is 82.5% (active).

In the case of `COc1cc(OC)cc(C(=O)Nc2nnc(SCC(=O)NCc3ccco3)s2)c1`, the potentiation is 30% (active).

Consider `COc1ccccc1C(=O)NNC(=O)C(=O)NC1CCCCC1`, for which the potentiation was 67.5% (active).

Consider `Cc1ccc(C(=O)Nc2nc(-c3ccccc3)c(-c3ccccc3)o2)cc1`, for which the potentiation was 92.5% (active).

Consider `CC(C)c1nc2sc3c(=S)nc[nH]c3c2c2c1CCC2`, for which the potentiation was 194% (active).

For the compound `S=c1nc(-c2ccccc2)[nH]n1-c1ccccc1`, the potentiation is 210% (active).

With `CCOc1ccc(-c2c(=O)n(O)c3ccccc3[n+]2[O-])cc1`, the potentiation is 59.5% (active).

On to `Cc1sc(NC(=O)c2ccccc2)c(C(c2ccc(Cl)cc2)N2CCN(CCO)CC2)c1C` (stereo not given), for which the outcome was inactive.

For the compound `CCOC(=O)c1sc2ncnc(NCc3ccco3)c2c1C`, the potentiation was 152% (active).

With `CC(C)n1cc(NC(=O)c2cc(-c3ccccc3)on2)cn1`, the potentiation is 35.5% (active).

For the compound `Cc1ccc(SCc2[nH]nc3c2C(c2ccco2)C(C#N)=C(N)O3)cc1` (stereo not given), the outcome was inactive.

As to `CCOC(=O)Cn1c2ccccc2c2nc3ccccc3nc21`, the result was inactive.

For `OC(C#CCCN1CCCCC1)(c1ccccc1)c1ccccc1`, the outcome was inactive.

In the case of `Nc1ccccc1OCCOCCOc1ccccc1N`, the result was inactive.

Take `CCc1cccc(C)c1NC(=O)c1ccc2nc(N3CCOCC3)sc2c1`: the result was inactive.

Consider `Oc1c(Br)cc(Br)cc1/C=N/c1nc2c(s1)CCCC2`, for which the potentiation was 22% (active).

Consider `CCCc1cc(=O)[nH]c(SCC(=O)NC(=O)c2ccccc2)n1`, for which the result was inactive.

Turning to `COc1ccc(S(=O)(=O)N2CCCC(C(=O)O)C2)cc1` (stereo not given), the outcome was inactive.

For `COc1ccc(CNC(=O)CNC(C)c2ccc(F)cc2)cc1` (stereo not given), the result was inactive.

On to `Cc1nc2sc(C(c3ccccc3)N3CCN(C(=O)c4ccco4)CC3)c(O)n2n1` (stereo not given), for which the result was inactive.

Take `Cc1csc(=O)n1CCC(=O)OCC(=O)NCc1ccc(F)cc1`: the result was inactive.

For the compound `O=C(NC(=S)NC1CCCc2ccccc21)c1ccco1` (stereo not given), the potentiation is 122% (active).

As for `Oc1c(Br)cc(Br)cc1C=NCc1ccccc1`, the potentiation was 21.5% (active).
